The source made the active and inactive calls. No cut-off for these calls is given here.
Experiments:
[1] = Cytotoxicity against human MCF10A cells assessed as cell viability at 10 uM after 72 hrs by sulforhodamine B assay relative to control; assay type: cell-based, MCF-10A; settings: read-out: Activity
[2] = Selectivity index, ratio of IC50 for human MCF10A cells in presence of doxorubicin to IC50 for human MCF7 cells in presence of doxorubicin; assay type: toxicity; settings: MCF10A cells and MCF7 cells, read-out: Ratio IC50
MCF7 [3] = test: Antiproliferative activity against human MCF7 cells after 72 hrs in presence of doxorubicin by sulforhodamine B assay; assay type: functional, cell-based; settings: MCF7, 72 h
MCF7 [4] = test: Anticancer activity against human MCF7 cells after 72 hrs by sulforhodamine B assay; assay type: functional, cell-based; settings: MCF7, 72 h
Procedure, shortened: (§1)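 Cells seeded at 3000 cells/100 µL per well, left to adhere overnight (18-20 h), then exposed to a range of compound concentrations for 72 h. Vehicle control was 0.5% DMSO. Cytotoxicity was read by sulforhodamine B at 490 nm, with 690 nm as background. IC50 came from sigmoidal variable-slope nonlinear regression on log-transformed data, from at least three independent experiments, each in triplicate.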

MCF7 [5] = test: Cell cycle arrest in human MCF7 cells at IC50 after 48 hrs by propidium iodide staining based flow cytometry; assay type: functional
Procedure, shortened: (§2)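 MCF-7 cells seeded at 2.5×10^5 per well and grown overnight. […] Cells fixed in 70% ethanol for at least 30 min at 4 °C, then stained with PI (50 µg/mL) plus RNase A and Triton X-100 for 1 h in the dark at […]. Flow cytometry with 488 nm excitation gave the phase distribution. Two independent biological replicates.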

MCF7 [6] = test: Anticancer activity against human MCF7 cells assessed as cell viability at 30 uM after 72 hrs by sulforhodamine B assay relative to control; assay type: functional; settings: MCF7, 72 h, read-out: Activity
MCF7 [7] = test: Antiproliferative activity against human MCF7 cells at IC50 after 48 hrs by Brdu incorporation assay relative to control; assay type: functional
Procedure, shortened: (§3)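 Labelling with 20 µM BrdU (final) for 6 h. FixDenat 30 min, then anti-BrdU-POD 90 min at room temperature. Substrate colour for 5-10 min, stopped with H2SO4, absorbance at 450 nm (reference 690 nm). Cell-free blanks included. At least three independent experiments in triplicate.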

Hs-578T [8] = test: Anticancer activity against human Hs 578T cells assessed as cell viability at 30 uM after 72 hrs by sulforhodamine B assay relative to control; assay type: functional; settings: read-out: Activity
MCF7 [9] = test: Induction of apoptosis in human MCF7 cells assessed as decrease in Bcl-xL level at IC50 after 48 hrs by Western blot analysis
MCF-10A [10] = test: Cytotoxicity against human MCF10A cells after 72 hrs by sulforhodamine B assay; assay type: cell-based; procedure, shortened: as §1
Hs-578T [11] = test: Anticancer activity against human Hs 578T cells after 72 hrs by sulforhodamine B assay; assay type: functional, cell-based; procedure, shortened: as §1
[12] = Cytotoxicity against human MCF10A cells assessed as cell viability at 30 uM after 72 hrs by sulforhodamine B assay relative to control; assay type: cell-based, MCF-10A; settings: read-out: Activity
MCF-10A [13] = test: Cytotoxicity against human MCF10A cells after 72 hrs in presence of doxorubicin by sulforhodamine B assay; assay type: cell-based
MCF7 [14] = test: Anticancer activity against human MCF7 cells assessed as cell viability at 10 uM after 72 hrs by sulforhodamine B assay relative to control; assay type: functional; settings: MCF7, 72 h, read-out: Activity
MCF7 [15] = test: Induction of apoptosis in human MCF7 cells assessed as increase in Bim level at IC50 after 24 hrs by Western blot analysis; assay type: functional, cell-based
Procedure, shortened: (§4)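 MCF-7 cells at 70-80% confluence were treated at IC50 or with 0.5% DMSO for 24 h. Lysis in Tris/NaCl/EDTA buffer with NP-40, Triton X-100, phosphatase and protease inhibitors. 20 µg protein run on 12% SDS-PAGE and transferred to nitrocellulose. Probed overnight at 4 °C with anti-PARP (1:500) or anti-BIM (1:1000), then HRP secondaries and chemiluminescence. At least two independent experiments.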

MCF7 [16] = test: Induction of apoptosis in human MCF7 cells assessed as increase in cleaved PARP level at IC50 after 24 hrs by Western blot analysis; assay type: functional, cell-based; procedure, shortened: as §4
MCF7 [17] = test: Antimigratory activity against human MCF7 cells assessed as reduction in cell migration at half IC50 to IC50 after 12 to 48 hrs by microscopy based wound healing assay; assay type: functional
Procedure, shortened: (§5)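 Wound healing: MCF-7 cells plated at 9.0 × 10^5 per 2 mL and grown overnight to confluence. Two scratches made with a pipette tip, then wash with PBS. Treatment at IC50 or ½ IC50, or 0.5% DMSO. Four positions per wound were imaged at 0, 12, 24 and 48 h at 100x. Migration distances were measured and normalised to control. Three independent experiments.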

MCF7 [18] = test: Induction of microtubule disruption in human MCF7 cells at IC50 after 12 hrs by DAPI staining based microscopic analysis; assay type: cell-based
Procedure, shortened: (§6)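 MCF-7 cells seeded at 2.0×10^5 per well and incubated overnight. Treatment at IC50 for 12 h, with 0.5% DMSO vehicle and paclitaxel (2 µM) as reference. Fixation in methanol for 20 min at -20 °C and blocking in 5% BSA. β-tubulin antibody (1:200) for 2 h, fluorescent secondary for 1 h, and DAPI nuclear counterstain. Confocal imaging with a 60x oil objective, 405/488 nm excitation.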

Hs-578T [19] = test: Anticancer activity against human Hs 578T cells assessed as cell viability at 10 uM after 72 hrs by sulforhodamine B assay relative to control; assay type: functional; settings: read-out: Activity
MCF7 [20] = test: Induction of apoptosis in human MCF7 cells at IC50 after 48 hrs by Annexin-V-FITC/propidium iodide staining based flow cytometry; assay type: functional, cell-based
Procedure, shortened: (§7)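 Floating and adherent cells were pooled and resuspended in binding buffer. Staining with FITC-annexin V and PI for 15 min at room temperature in the dark, followed by flow cytometry quadrant analysis normalised to untreated cells. Two independent experiments, triplicates within each.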

MCF7 [21] = test: Antiproliferative activity against human MCF7 cells at half IC50 to IC50 after 24 to 48 hrs by Brdu incorporation assay; assay type: functional, cell-based; procedure, shortened: as §3
MCF7 [22] = test: Induction of apoptosis in human MCF7 cells assessed as increase in late apoptotic cells at IC50 after 48 hrs by Annexin-V-FITC/propidium iodide staining based flow cytometry; assay type: functional, cell-based; procedure, shortened: as §7
MCF7 [23] = test: Cell cycle arrest in human MCF7 cells assessed as accumulation at G2/M phase at IC50 after 48 hrs by propidium iodide staining based flow cytometry; assay type: functional; procedure, shortened: as §2
MCF7 [24] = test: Induction of microtubule disruption in human MCF7 cells assessed as nuclei condensation at IC50 after 12 hrs by DAPI staining based microscopic analysis; assay type: cell-based
MCF7 [25] = test: Induction of apoptosis in human MCF7 cells assessed as increase in early apoptotic cells at IC50 after 48 hrs by Annexin-V-FITC/propidium iodide staining based flow cytometry; assay type: functional, cell-based; procedure, shortened: as §7
MCF7 [26] = test: Induction of microtubule disruption in human MCF7 cells assessed as cell shrinkage at IC50 after 12 hrs by DAPI staining based microscopic analysis; procedure, shortened: as §6
MCF7 [27] = test: Antimigratory activity against human MCF7 cells assessed as reduction in cell migration at half IC50 to IC50 after 48 hrs by microscopy based wound healing assay relative to control; assay type: functional; parameters: scale not given: the % may be the effect or the level left; procedure, shortened: as §5
MCF7 [28] = test: Cell cycle arrest in human MCF7 cells assessed as reduction in G0/G1 population at IC50 after 48 hrs by propidium iodide staining based flow cytometry; assay type: functional; procedure, shortened: as §2
MCF7 [29] = test: Induction of microtubule disruption in human MCF7 cells assessed as cell rounding at IC50 after 12 hrs by DAPI staining based microscopic analysis; procedure, shortened: as §6
MCF7 [30] = test: Inhibition of beta-tubulin polymerization in human MCF7 cells assessed as increase in beta-tubulin levels at IC50 after 24 hrs by Western blot analysis; assay type: cell-based
MCF7 [31] = test: Induction of microtubule disruption in human MCF7 cells assessed as cell detachment at IC50 after 12 hrs by DAPI staining based microscopic analysis; procedure, shortened: as §6
MCF7 [32] = test: Induction of microtubule disruption in human MCF7 cells assessed as nuclei contraction at IC50 after 12 hrs by DAPI staining based microscopic analysis; assay type: cell-based
MCF7 [33] = test: Cell cycle arrest in human MCF7 cells assessed as DNA fragmentation at IC50 after 48 hrs by propidium iodide staining based flow cytometry; assay type: functional; procedure, shortened: as §2
MCF7 [34] = test: Cell cycle arrest in human MCF7 cells assessed as accumulation at sub-G0/G1 phase at IC50 after 48 hrs by propidium iodide staining based flow cytometry; assay type: functional; procedure, shortened: as §2

| SMILES | viability at 72 h, 10 µM [1] [%] | selectivity ratio [2] | IC50 (MCF7 [3]) [µM] | IC50 (MCF7 [4]) [µM] | Activity (MCF7 [5]) | viability at 30 µM (MCF7 [6]) [%] | Activity (MCF7 [7]) [%] | viability at 30 µM (Hs-578T [8]) [%] | Activity (MCF7 [9]) | IC50 (MCF-10A [10]) [µM] | IC50 (Hs-578T [11]) [µM] | viability at 72 h, 30 µM [12] [%] | IC50 (MCF-10A [13]) [µM] | viability at 10 µM (MCF7 [14]) [%] | Activity (MCF7 [15]) | Activity (MCF7 [16]) | Activity (MCF7 [17]) | Activity (MCF7 [18]) | viability at 10 µM (Hs-578T [19]) [%] | Activity (MCF7 [20]) | also measured |
| --- | --- | --- | --- | --- | --- | --- | --- | --- | --- | --- | --- | --- | --- | --- | --- | --- | --- | --- | --- | --- | --- |
| Cc1ccc(C(=O)/C=C/c2cc(Cl)ccc2O)cc1 | 33.5 | 3.07 | 0.27 | 3.98 | inactive | 27.7 | >50 | 70.5 | Active | 24.2 | 4.8 | 51.1 | 1.1 | 36.8 | Active | Active | inactive | inactive | 66.3 | inactive |  |
| O=C(/C=C/c1cc(Br)ccc1O)c1ccc(Br)cc1 | 32.8 | 53 | 0.28 | 3.82 | inactive | 28.3 |  | 124 | Active | 29.3 | 5.88 | 47.6 | 15.1 | 28.7 | Active | Active | inactive | inactive | 63.5 | inactive | Activity (MCF7 [21]): inactive |
| COc1cccc(C(=O)CC2C(C#N)=C(N)Oc3c(OC)cc(Br)cc32)c1 (centres undefined) | 32.3 | 13.4 | 0.11 | 3.65 |  | 33.9 | 20 | 83.3 | Active | 18.9 | 4.52 | 46.3 | 1.58 | 55.9 | Active | Active |  |  | 46.1 |  | Activity (MCF7 [22]): Active; Activity (MCF7 [23]): Active; Activity (MCF7 [24]): Active; Activity (MCF7 [25]): Active; Activity (MCF7 [26]): Active; Activity (MCF7 [27]): 50%; Activity (MCF7 [28]): Active; Activity (MCF7 [29]): Active; inhibition (MCF7 [30]): Active; Activity (MCF7 [31]): Active; Activity (MCF7 [32]): Active |
| COc1cccc(C(=O)/C=C/c2cc(Br)ccc2O)c1 | 33.8 | > 142 | 0.42 | 5.07 |  | 28.3 | >50 | 55.8 | Active | 40.6 | 7.27 | 66.3 | > 60 | 26.9 | Active | Active | inactive | inactive | 38.5 |  | Activity (MCF7 [22]): Active; Activity (MCF7 [33]): Active; Activity (MCF7 [25]): Active; Activity (MCF7 [34]): Active |
